Assay [1] deals with Human immunodeficiency virus type 1 reverse transcriptase (Human immunodeficiency virus 1) (UniProt Q72547). Kind of assay: Compound tested for % inhibition of cell-free HIV-1 Reverse Transcriptase at a concentration of 19.6 uM. The gist of the method: (§1)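 HIV-1 RT came from disrupted, partially purified, concentrated virions. Reaction ran 30 min at 37 °C in 50 mM Tris-HCl pH 8.4 with 2 mM DTT, 100 mM KCl, 10 mM MgCl2, 0.1% Triton X-100, [methyl-3H]dTTP (1 µCi, 30 Ci/mmol), poly(rA)·oligo(dT) template and compound. It was stopped with 5% TCA, and precipitate was filter-collected and scintillation-counted. Variation was at most 10%.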

The test system of assay [2] is MT4. Briefly: Compound tested for its ability to reduce viability of mock-infected MT-4 cells. The following applies: Homo sapiens, read-out: CD50 (the source's name). Format: functional. The gist of the method: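 Mock-infected MT-4 cells were incubated 4 days with a range of compound concentrations, and viability was read by MTT. CD50 is the 50% cytotoxic dose from reduced viability, given as the mean of two separate experiments.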

In assay [3] the target is Human immunodeficiency virus type 1 reverse transcriptase (Human immunodeficiency virus 1) (UniProt Q72547). Kind of assay: Inhibitory dose at a concentration 490 uM cell-free HIV-1 Reverse Transcriptase. The method in brief:
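HIV-1 RT from disrupted, partially purified and concentrated virions. 37 °C for 30 min in 50 mM Tris-HCl pH 8.4, 2 mM DTT, 100 mM KCl, 10 mM MgCl₂, 0.1% Triton X-100, 1 µCi [methyl-³H]dTTP, 0.01 unit poly(rA)·oligo(dT). Stopped with 5% TCA; precipitate collected on glass-fiber filters and counted by scintillation. Means of two experiments; variation ≤10%.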

Assay [4] concerns MT4. Briefly: Compound tested for its inhibition of HIV-1 induced cytopathogenicity in MT-4 cells. Type of assay: functional. The following applies: Homo sapiens, read-out: ED50 (the source's name). The method in brief: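 MT-4 cells infected with HIV-1 (HTLV-III_B) at MOI 0.02 and incubated 4 days with a range of compound concentrations. Viable cells were counted by MTT. ED50 is the 50% antiviral dose from inhibition of virus-induced cytopathogenicity, given as the mean of two separate experiments.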
Background: Protection from cytopathic effect is a common read-out in antiviral testing.

Assay [5] deals with MT4. Briefly: Cell viability at a concentration of 20(19.6) ug/mL (uM). Format: functional, Homo sapiens.
Assay [6] deals with MT4. Briefly: Compound was evaluated for inhibitory effect against MT-4 cells of HIV-1 at a concentration of 20(19.6) ug/mL (uM). Format: functional, Homo sapiens. The method in brief:
(§2)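 HIV-1 (HTLV-III_B) infected MT-4 cells at multiplicity of infection 0.02, incubated with a range of compound concentrations for 4 days. Viable cells counted by MTT method. Per-concentration inhibition of virus-induced cytopathogenicity; values are means of two separate experiments.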

Assay [7] has as its system MT4. Briefly: Compound was evaluated for inhibitory effect against MT-4 cells of HIV-2 at a concentration of 4(3.9) ug/mL (uM). Format: functional, Homo sapiens. The gist of the method:
(§3)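 HIV-2 (ROD strain) infected MT-4 cells at multiplicity of infection 0.02, incubated with a range of compound concentrations for 4 days. Viable cells counted by MTT method. Per-concentration inhibition of virus-induced cytopathogenicity; values are means of two separate experiments.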

Assay [8] relates to MT4. Briefly: Compound was evaluated for inhibitory effect against MT-4 cells of HIV-1 at a concentration of 0.8(0.8) ug/mL (uM). Format: functional, Homo sapiens. The gist of the method:
as §2

Assay [9] deals with Human immunodeficiency virus type 1 reverse transcriptase (Human immunodeficiency virus 1) (UniProt Q72547). Kind of assay: Compound tested for % inhibition of cell-free HIV-1 Reverse Transcriptase at a concentration of 3.9 uM. The gist of the method: as §1
For assay [10], the system named is MT4. Kind of assay: Compound was evaluated for inhibitory effect against MT-4 cells of HIV-2 at a concentration of 0.8(0.8) ug/mL (uM). Type of assay: functional, Homo sapiens. The method in brief:
as §3

For assay [11], the system named is MT4. Kind of assay: Compound was evaluated for inhibitory effect against MT-4 cells of HIV-2 at a concentration of 20(19.6) ug/mL (uM). Format: functional, Homo sapiens. The method in brief:
as §3

For assay [12], the system named is MT4. Briefly: Cell viability at a concentration of 100(98) ug/mL (uM). Type of assay: functional, Homo sapiens.
Assay [13] relates to Human immunodeficiency virus 1. Kind of assay: Compound tested for % inhibition of giant cell formation at a concentration of 98 uM.
In assay [14] the test system is MT4. Kind of assay: Compound tested for its inhibition of HIV-2 induced cytopathogenicity in MT-4 cells. The following applies: Homo sapiens, read-out: ED50 (the source's name). Format: functional. The method in brief: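 MT-4 cells infected with HIV-2 (ROD) at MOI 0.02 and incubated 4 days with a range of compound concentrations. Viable cells were counted by MTT. ED50 is the dose giving 50% inhibition of virus-induced cytopathogenicity, given as the mean of two separate experiments.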

The subject of the next assay is MOLT-4 (Homo sapiens). Briefly: Compound tested for % inhibition of giant cell formation at a concentration of 98 uM.
Assay [15] relates to MT4. Kind of assay: Cell viability at a concentration of 4(3.9) ug/mL (uM). Format: functional, Homo sapiens.
Assay [16] concerns MT4. Briefly: Compound was evaluated for inhibitory effect against MT-4 cells of HIV-1 at a concentration of 4(3.9) ug/mL (uM). Type of assay: functional, Homo sapiens. The method in brief:
as §2

Assay [17] deals with Human immunodeficiency virus type 1 reverse transcriptase (Human immunodeficiency virus 1) (UniProt Q72547). Briefly: Compound tested for % inhibition of cell-free HIV-1 Reverse Transcriptase at a concentration of 490 uM. The gist of the method:
as §1

In assay [18] the test system is MT4. Briefly: Compound was evaluated for inhibitory effect against MT-4 cells of HIV-1 at a concentration of 100(98) ug/mL (uM). Format: functional, Homo sapiens. The method in brief:
as §2

For assay [19], the system named is MT4. Briefly: Compound was evaluated for inhibitory effect against MT-4 cells of HIV-2 at a concentration of 100(98) ug/mL (uM). Format: functional, Homo sapiens. The gist of the method:
as §3

Assay [20] relates to MT4. Briefly: Cell viability at a concentration of 0.8(0.8) ug/mL (uM). Format: functional, Homo sapiens.
In assay [21] the target is Human immunodeficiency virus type 1 reverse transcriptase (Human immunodeficiency virus 1) (UniProt Q72547). The following applies: 350 uM.
Assay [22] has the same target. The following applies: 2.8 uM.
The target is the same in assay [23]. The following applies: 14 uM.
Assay [24] shares this target. The following applies: 350 uM. The source holds these as a separate data set.

≈ marks a conversion by molar mass, not a printed value.

The inhibition is the percentage by which the read-out fell short of the control. A high value points to strong suppression. In general, Inhibition refers to the share of the control response that was lost under treatment. Read a low Inhibition as a weak effect. As for `O=S(=O)([O-])c1cc(O)c2c(NS(=O)(=O)c3ccc(-c4ccc(S(=O)(=O)Nc5cc(S(=O)(=O)[O-])cc6cc(S(=O)(=O)[O-])cc(O)c56)cc4)cc3)cc(S(=O)(=O)[O-])cc2c1.[Na+].[Na+].[Na+].[Na+]`, the inhibition was found to be 30% in [1], 0% in [9], 100% in assay [13] and 100% in assay [17]. Moreover, in the assay with MT4 [2], the CC50 was above 100 µg/mL. Further, in assay [3], the ID50 is 190 µg/mL. In addition, the EC50 was 7.8 µg/mL with MT4 [4] and 37 µg/mL in the assay on MT4 [14]. Besides, the Cell viability in the assay on MT4 [5], with MT4 [12], with MT4 [15] and in the assay with MT4 [20] was 0 each time. Also, the Inhibition with MT4 [6] came to 100%; in the assay on MT4 [7] it was 7%; in the assay on MT4 [8], 5%; in the assay on MT4 [10] it was 6%; with MT4 [11] it was 20%; in the assay with MT4 [16] it was 15%. Further, the Inhibition in the assay with MT4 [18] and with MT4 [19] was 100% each time. Besides, the inhibition at 98 µM with MOLT-4 (Homo sapiens) came out at 100%.

`Cc1ccc(C(=O)Nc2ccc(S(=O)(=O)O)c3cc(S(=O)(=O)O)cc(S(=O)(=O)O)c23)cc1NC(=O)c1cccc(NC(=O)Nc2cccc(C(=O)Nc3cc(C(=O)Nc4ccc(S(=O)(=O)O)c5cc(S(=O)(=O)O)cc(S(=O)(=O)O)c45)ccc3C)c2)c1`: the inhibition turned out to be 92% in [21], 18% in [22] and 22% in [23]. This compound yielded an ID50 in [24] of 42 µg/mL (≈ 32.4 µM).

Values taken from ChEMBL document CHEMBL1125724, “Potential anti-AIDS agents. Synthesis and antiviral activity of naphthalenesulfonic acid derivatives against HIV-1 and HIV-2” (1991).
